For data set [1], the species on record is Homo sapiens. The data set can be described thus: Ratio of nicardipine activity to test compound activity for inhibition of P-gp in human NCI/ADR-RES cells assessed as rate of calcein-AM accumulation. The class given is cell-based. The procedure, abridged: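 Rate of calcein accumulation in NCI/AdrRES cells (1 µM calcein-AM in HBSS, fluorescence versus time, slope by linear regression) with the P-gp modulator nicardipine, compared to the rate with test compound.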

Data set [2] in a line: Absolute oral bioavailability in human at 150 mg. The following applies: in vivo. The class given is ADME, organism-based.
Data set [3] has as its system MCF7. As to the kind of experiment: Effect on calcein-AM accumulation in human wild type MCF7 cells at 1 uM by fluorescence assay. The class given is functional, cell-based. A digest of the protocol:
(§1)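 Cells seeded at 2 × 10^3/well and grown 2 d, washed and placed in HBSS; test compound added at 2X in HBSS with DMSO ≤1% final, then calcein-AM at 1 µM final; intracellular fluorescence followed over time, rate taken as slope from linear regression.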

For data set [4], the species on record is Homo sapiens. As to the kind of experiment: Binding affinity to recombinant P-gp cys-less mutant (unknown origin) in proteoliposomes assessed as increase in ATP hydrolysis rate at 10^-9 to 10^-4 M after 40 mins by colorimetric assay relative to basal control. A digest of the protocol: (§2)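 P-gp expressed in High-Five insect cells via recombinant baculovirus, IMAC-purified and reconstituted into proteoliposomes; 0.1-0.5 µg incubated with 2 mM ATP and drug at 10^-9 to 10^-4 M for 40 min at 37 °C; liberated Pi measured colorimetrically; EC50 and extent of stimulation from dose-response fit against drug-free basal activity.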

In data set [5] the test system is PANC-1. As to the kind of experiment: Cell cycle arrest in human PANC1 cells assessed as accumulation at S phase at 10 uM after 18 hrs by Hoechst 33342 staining based FACS analysis (reference value: 11.1%). The class given is functional.
Data set [6] has as its system PANC-1. The data set can be described thus: Cell cycle arrest in human PANC1 cells assessed as accumulation at G1 phase at 10 uM after 18 hrs by Hoechst 33342 staining based FACS analysis (reference value: 70.7%). The class given is functional.
The subject of data set [7] is NCI/ADR-RES. As to the kind of experiment: Antiproliferative activity against human NCI/ADR-RES cells after 6 days by MTT assay. The following applies: 144 h. The class given is functional, cell-based. A digest of the protocol:
(§3)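 Cells seeded overnight at 1500/well, then exposed to a range of concentrations for 6 d; viability by MTT (570 nm, background-subtracted, normalised to untreated control = 100%); EC50 from sigmoidal dose-response fit by non-linear least squares; mean ± SEM of at least 8 independent observations. MCF-7 in MEMα + 10% FBS; NCI/AdrRES in DMEM + 10% FCS with periodic 3 µM doxorubicin selection.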

Data set [8] concerns MCF7. As to the kind of experiment: Cytotoxicity against human MCF7 cells. The class given is functional, cell-based.
Data set [9] deals with MCF7. As to the kind of experiment: Antiproliferative activity against human MCF7 cells after 6 days by MTT assay. The class given is functional, cell-based. The following applies: MCF7, 144 h. The procedure, abridged: as §3
Data set [10] has as its system PANC-1. As to the kind of experiment: Cell cycle arrest in human PANC1 cells assessed as increase in accumulation at G2/M phase at 10 uM after 18 hrs by Hoechst 33342 staining based FACS analysis relative to control. The class given is functional. The procedure, abridged:
(§4)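 Cells seeded 48 h beforehand, treated 18 h with test compounds at 10 µM or vincristine at 100 nM, then trypsinised and stained with Hoechst 33342 for 60 min; FACS read at 450 nm; % G2/M increase calculated relative to 0.1% DMSO vehicle; mean ± SEM of three independent experiments.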

Data set [11] is described as follows: Cytotoxicity against human Renal 1983 cells. The class given is functional, cell-based.
Data set [12] in a line: Binding affinity to recombinant P-gp cys-less mutant (unknown origin) in proteoliposomes assessed as increase in ATP hydrolysis rate after 40 mins by colorimetric assay. On the set-up: species or system Homo sapiens. A digest of the protocol:
as §2

For a further data set, the species on record is Sus scrofa. As to the kind of experiment: Inhibition of pig tubulin polymerization assessed as Vmax of tubulin polymerization at 10 uM after 60 mins turbidimetric analysis (reference value: 27 +/- 2 milliOD/min).
The test system of the next data set is HeLa. As to the kind of experiment: Cytotoxicity against human HeLa cells. The class given is functional, cell-based.
Data set [13] deals with NCI/ADR-RES. The data set can be described thus: Inhibition of P-gp in human NCI/ADR-RES cells assessed as rate of calcein-AM accumulation at 1 uM by fluorescence assay. The class given is cell-based. The procedure, abridged:
as §1

Data set [14] concerns MCF7. The data set can be described thus: Cell cycle arrest in human MCF7 cells assessed as increase in accumulation at G2/M phase at 10 uM after 18 hrs by Hoechst 33342 staining based FACS analysis relative to control. The class given is functional. The procedure, abridged: as §4
For data set [15], the system named is PANC-1. As to the kind of experiment: Cell cycle arrest in human PANC1 cells assessed as accumulation at G2/M phase at 10 uM after 18 hrs by Hoechst 33342 staining based FACS analysis (reference value: 13.7%). The class given is functional.
Data set [16] is described as follows: Terminal half life in human. The class given is ADME, organism-based. The following applies: in vivo, read-out: beta t1/2 (converted).

pEC50, pIC50: −log10 of the molar value. Calls of active or inactive are those of the source. The calls are words filed in the database; no cut-off is given here.

We go through one compound from ChEMBL document CHEMBL4196179, “Synthesis and Pharmacological Evaluation of Noscapine-Inspired 5-Substituted Tetrahydroisoquinolines as Cytotoxic Agents” (J Med Chem, 2018).

As to `COc1ccc2c(c1OC)C(=O)O[C@@H]2[C@H]1c2c(cc3c(c2OC)OCO3)CCN1C` [NOSCAPINE], in the data set listed under Homo sapiens [1], the Ratio was 4. The bioavailability in data set [2] worked out at 30%. Further, the outcome in the data set with MCF7 [3] was inactive. For the same compound, the fold change (FC) in the data set filed under Homo sapiens [4] is 17.6. For the same compound, the Activity is 10.8% in the data set with PANC-1 [5]; 69.3% in the data set with PANC-1 [6]; 16% in the data set with PANC-1 [10]; 26.7 RFU/min in the data set on NCI/ADR-RES [13]; 2% in the data set on MCF7 [14]; 16.1% in the data set with PANC-1 [15]. Moreover, the pIC50 with NCI/ADR-RES [7] is 4.76; with MCF7 [8] it was 4.38; in the data set on MCF7 [9], 4.73; in data set [11], 4.41; with HeLa it was 4.60. In data set [12], the pEC50 was 4.16. Also, the Vmax (milli optical density/minute) in the data set listed under Sus scrofa stood at 20. Moreover, the half-life in [16] is 4.5 h.
